Data published in ChEMBL document CHEMBL5653617, “Inhibition of BRD4 attenuates tumor cell self-renewal and suppresses stem cell signaling in MYC driven medulloblastoma” (Oncotarget, 2014).
Calls of active or inactive are those of the source.

Assays:
D283 Med [1] = assay: Induction of cell cycle arrest in human D283 Med cells assessed as G2/M phase cells at 300 nM incubated for 48 hrs by flow cytometry analysis (reference value: 55.70 +/- 1.50 %); assay type: functional
Medulloblastoma cell [2] = assay: Cytotoxicity against patient-derived Medulloblastoma cells assessed as reduction in cell viability at 300 nM by LDH assay; assay type: functional, cell-based; conditions: Homo sapiens
Summary of the method: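 Primary tumor slices cultured as described and treated daily from day 5 with DMSO, 300 nM drug, or mitomycin C (50 ug/mL). Spent medium was collected at each change and stored at -80 °C. LDH activity was measured by kit and normalized to the mitomycin C treatment.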

Daoy [3] = assay: Downregulation of BARD1 gene expression in human Daoy cells at 300 nM by GSEA method; assay type: functional, cell-based
Summary of the method: (§1)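 Daoy cells treated with DMSO or 300 nM drug. RNA extracted and hybridized to Affymetrix HG-ST2.0 arrays. Analysis in R/Bioconductor with gene set enrichment analysis. Regulated transcripts defined as p < 0.05, FDR < 0.05, fold change < 0.67 (down) or > 1.5 (up).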

Daoy [4] = assay: Antitumor activity against human Daoy cells xenografted in athymic nude mice assessed as inhibition of proliferation at 50 mg/kg, ip measured after 5 days by Ki67 staining based analysis; assay type: functional, organism-based; conditions: time 5.0 day
Summary of the method: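 Daoy cells (1.0×10^7 in PBS) injected into the flank of athymic nude mice. Once tumors were palpable, drug given 50 mg/kg i.p. with DMSO as vehicle control. Animals were sacrificed after a 5-day treatment. Tumors were assessed by Ki67 IHC and by senescence-associated β-galactosidase staining.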

[5] = target: Bromodomain-containing protein 4 (Homo sapiens) (UniProt O60885); conditions: D425 Med, dose 300.0 nM
Daoy [6] = assay: Induction of senescence in human Daoy cells assessed as increase in p16 mRNA expression at 300 nM by RT-qPCR analysis; assay type: functional, cell-based
Summary of the method: (§2)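 Cells treated with 300 nM drug or DMSO. p16, p21 and p27 mRNA measured by TaqMan qPCR with ΔΔCt quantitation, in triplicate.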

Daoy [7] = assay: Antiproliferative activity in human Daoy cells assessed as inhibition of cell growth measured upto 120 hrs by xCELLigence system; assay type: functional, cell-based; conditions: dose 0.1-1 µM
Summary of the method: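 Real-time impedance growth monitoring (xCELLigence, E-Plate 96). 1000 cells/well plated, DMSO or drug at varying concentrations added 24 h later, growth recorded continuously over time.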

D283 Med [8] = assay: Inhibition of colony formation in human D283 Med cells at 100 to 300 nM incubated for 8 to 11 days by NBT staining based methyl cellulose colony growth assay; assay type: functional, cell-based; conditions: dose 100-300 nM, time 8-11 day
Summary of the method: (§3)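 500 cells/well suspended in DMEM with methyl cellulose (1.3% final) containing 150 or 300 nM drug or DMSO, plated in triplicate. Colonies formed over 8–11 days, then stained with NBT (1 mg/ml) for 24 h at 37 °C. Colonies of ≥50 cells counted.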

D458 Med [9] = assay: Induction of cell cycle arrest in human D458 Med cells assessed as accumulation of cells at G1 phase at 300 nM incubated for 48 hrs by flow cytometry analysis (reference value: 35.85 +/- 1.37%); assay type: functional
[10] = target: Bromodomain-containing protein 4 (Homo sapiens) (UniProt O60885); conditions: Daoy, dose 300.0 nM
D425 Med [11] = assay: Inhibition of colony formation in human D425 Med cells at 100 to 300 nM incubated for 8 to 11 days by NBT staining based methyl cellulose colony growth assay; assay type: functional, cell-based; conditions: dose 100-300 nM, time 8-11 day; summary of the method: as §3
Daoy [12] = assay: Downregulation of CRIP1 gene expression in human Daoy cells at 300 nM by GSEA method; assay type: functional, cell-based; summary of the method: as §1
Daoy [13] = assay: In vivo inhibition of BRD4 in athymic nude mouse xenografted with human Daoy cells assessed as reduction in SOX2 protein expression in tumor at 50 mg/kg, ip measured after 5 days by immunofluorescence analysis; assay type: functional, organism-based; conditions: time 5.0 day
Summary of the method: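 Tumors from Daoy flank xenografts in nude mice treated 50 mg/kg i.p. or DMSO vehicle for 5 days, then sacrificed. SOX2 protein detected by immunofluorescence on tumor sections.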

Daoy [14] = assay: Inhibition of E2F1 activity in human Daoy cells at 100 to 300 nM by luciferase based reporter assay; assay type: functional, cell-based; conditions: dose 100-300 nM
Summary of the method: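 Cignal pathway reporter system using an E2F1-responsive luciferase reporter. Cells seeded in 24-well plates and transfected with Surefect. DMSO or drug added 8 h later, then incubated a further 24 h before luciferase readout.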

[15] = target: Bromodomain-containing protein 4 (Homo sapiens) (UniProt O60885); conditions: D283 Med, dose 300.0 nM
[16] = target: Bromodomain-containing protein 4 (Homo sapiens) (UniProt O60885); conditions: Daoy, dose 100-300 nM, time 48.0 hrs
Medulloblastoma cell [17] = assay: Antitumor activity against patient-derived Medulloblastoma cells assessed as BrdU incorporation at 300 nM preincubated with compound for 7 days followed by BrdU addition and measured after 2 days by flow cytometry analysis (reference value: 33.3); assay type: functional, Homo sapiens; conditions: time 9 day
D283 Med [18] = assay: Antiproliferative activity in human D283 Med cells assessed as inhibition of cell growth at 300 nM by flow cytometry analysis; assay type: functional, cell-based
Summary of the method: (§4)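 ViaCount flow cytometric cell count. Cells seeded in medium, DMSO or drug added 24 h later, cultured a further 48 h. Cells then pelleted, washed, stained with Viacount reagent and counted on a Guava cytometer. Vehicle control DMSO.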

D425 Med [19] = assay: Induction of cell cycle arrest in human D425 Med cells assessed as accumulation of cells at G1 phase at 300 nM incubated for 48 hrs by flow cytometry analysis (reference value: 33.715 +/- 0.495%); assay type: functional
Daoy [20] = assay: Induction of cell cycle arrest in human Daoy cells assessed as G2/M phase cells at 300 nM incubated for 48 hrs by flow cytometry analysis (reference value: 33.94 +/- 1.46%); assay type: functional
Daoy [21] = assay: Antiproliferative activity in human Daoy cells assessed as inhibition of cell growth at 300 nM by flow cytometry analysis; assay type: functional, cell-based; summary of the method: as §4
Daoy [22] = assay: Induction of senescence in human Daoy cells assessed as increase in p27 mRNA expression at 300 nM by RT-qPCR analysis; assay type: functional, cell-based; summary of the method: as §2
[23] = target: Bromodomain-containing protein 4 (Homo sapiens) (UniProt O60885); conditions: D283 Med, dose 300.0 nM; remark: listed apart in the source
[24] = target: Bromodomain-containing protein 4 (Homo sapiens) (UniProt O60885); conditions: D283 Med, time 24-48 hrs
D425 Med [25] = assay: Antiproliferative activity in human D425 Med cells assessed as inhibition of cell growth at 300 nM by flow cytometry analysis; assay type: functional, cell-based; summary of the method: as §4
Daoy [26] = assay: Induction of senescence in human Daoy cells assessed as increase in p21 mRNA expression at 300 nM by RT-qPCR analysis; assay type: functional, cell-based; summary of the method: as §2
[27] = target: Bromodomain-containing protein 4 (Homo sapiens) (UniProt O60885); conditions: D425 Med, dose 300.0 nM; remark: listed apart in the source
D458 Med [28] = assay: Inhibition of colony formation in human D458 Med cells at 100 to 300 nM incubated for 8 to 11 days by NBT staining based methyl cellulose colony growth assay; assay type: functional, cell-based; conditions: dose 100-300 nM, time 8-11 day; summary of the method: as §3

Compound: Cc1sc2c(c1C)C(c1ccc(Cl)cc1)=N[C@@H](CC(=O)OC(C)(C)C)c1nnc(C)n1-2
- Activity (D283 Med [1]): 53.216%
- Activity (Medulloblastoma cell [2]): inactive
- Activity (Daoy [3]): Active
- Activity (Daoy [4]): Active
- inhibition [5]: Active
- Activity (Daoy [6]): Active
- Activity (Daoy [7]): Dose-Dependent Effect
- inhibition (D283 Med [8]): Active
- Activity (D458 Med [9]): 46.86%
- inhibition [10]: Active
- inhibition (D425 Med [11]): Active
- Activity (Daoy [12]): Active
- inhibition (Daoy [13]): Active
- inhibition (Daoy [14]): Active
- inhibition [15]: Active
- inhibition [16]: Dose-Dependent Effect
- Activity (Medulloblastoma cell [17]): 13.5
- Activity (D283 Med [18]): Active
- Activity (D425 Med [19]): 39.393%
- Activity (Daoy [20]): 16.813%
- Activity (Daoy [21]): Active
- Activity (Daoy [22]): Active
- inhibition [23]: Active
- inhibition [24]: Active
- Activity (D425 Med [25]): Active
- Activity (Daoy [26]): Active
- inhibition [27]: Active
- inhibition (D458 Med [28]): Active
